This note sets out measurements from ChEMBL document CHEMBL4428087, “Synthesis and antitumor activity evaluation of quinazoline derivatives bearing piperazine-1-carbodithioate moiety at C4-position” (Bioorg Med Chem Lett, 2016).

The pIC50 is the IC50 on a negative log10 scale, so that one unit is a factor of ten. A lower pIC50 goes with a large IC50.

One assay concerns A549. Nature of the assay: Antiproliferative activity against human A549 cells after 72 hrs by MTS assay. The assay is classed as functional, cell-based. The settings on record: A549, 72 h. The essentials: (§1)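 Cells were exposed to compound for 72 h. A first screen at 50 μM called a compound active at ≥50% inhibition versus vehicle-treated cells. Active compounds were then tested at various concentrations, and IC50 (concentration giving 50% proliferation inhibition) was derived. Values are mean ± SD from triplicate determinations in three independent experiments.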

In a further assay the test system is MCF7. Nature of the assay: Antiproliferative activity against human MCF7 cells after 72 hrs by MTS assay. It is filed as functional, cell-based. The settings on record: MCF7, 72 h. The essentials: as §1
(In general: Tetrazolium assays rely on reduction of a dye to a coloured formazan, in cell work by metabolically active cells.)

The subject of assay [1] is HCT-116. In words: Antiproliferative activity against human HCT116 cells after 72 hrs by MTS assay. The assay is classed as functional, cell-based. The settings on record: HCT-116, 72 h. The essentials: as §1
Assay [2] concerns HCT-116. In words: Cell cycle arrest in human HCT116 cells assessed as accumulation at G0/G1 phase after 24 hrs by propidium iodide staining based flow cytometry. It is filed as functional. The essentials: (§2)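 HCT-116 cells were treated for 24 h at multiples of IC50 (1×, 1.25× or 1.5×) or at 0.1 µM, with a DMSO control. Cells were harvested, fixed in 70% ice-cold ethanol and stained with propidium iodide. DNA content was read by flow cytometry, and the percentages of cells in G0/G1, S and G2/M were calculated. Three independent experiments were run.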
Background: A flow cytometer gives signals particle by particle.

The test system of assay [3] is HCT-116. In words: Cell cycle arrest in human HCT116 cells assessed as accumulation at G0/G1 phase at IC50 after 24 hrs by propidium iodide staining based flow cytometry (reference value: 34.93 %). The assay is classed as functional.
The subject of assay [4] is HCT-116. Nature of the assay: Cell cycle arrest in human HCT116 cells assessed as accumulation at G0/G1 phase at 1.25 times IC50 after 24 hrs by propidium iodide staining based flow cytometry (reference value: 34.93 %). The assay is classed as functional. The essentials:
as §2

Assay [5] deals with HCT-116. Nature of the assay: Cell cycle arrest in human HCT116 cells assessed as accumulation at G0/G1 phase at 1.5 times IC50 after 24 hrs by propidium iodide staining based flow cytometry (reference value: 34.93 %). The assay is classed as functional. The essentials:
as §2

The test system of assay [6] is HCT-116. Nature of the assay: Cell cycle arrest in human HCT116 cells assessed as accumulation at S phase at IC50 after 24 hrs by propidium iodide staining based flow cytometry (reference value: 46.36 %). The assay is classed as functional.
Assay [7] relates to HCT-116. Nature of the assay: Cell cycle arrest in human HCT116 cells assessed as accumulation at S phase at 1.25 times IC50 after 24 hrs by propidium iodide staining based flow cytometry (reference value: 46.36 %). The assay is classed as functional. The essentials: as §2
The test system of assay [8] is HCT-116. Nature of the assay: Cell cycle arrest in human HCT116 cells assessed as accumulation at S phase at 1.5 times IC50 after 24 hrs by propidium iodide staining based flow cytometry (reference value: 46.36 %). The assay is classed as functional. The essentials:
as §2

Assay [9] has as its system HCT-116. Nature of the assay: Cell cycle arrest in human HCT116 cells assessed as accumulation at G2/M phase at IC50 after 24 hrs by propidium iodide staining based flow cytometry (reference value: 16.91 %). It is filed as functional.
Assay [10] concerns HCT-116. Nature of the assay: Cell cycle arrest in human HCT116 cells assessed as accumulation at G2/M phase at 1.25 times IC50 after 24 hrs by propidium iodide staining based flow cytometry (reference value: 16.91 %). It is filed as functional. The essentials:
as §2

Assay [11] has as its system HCT-116. In words: Cell cycle arrest in human HCT116 cells assessed as accumulation at G2/M phase at 1.5 times IC50 after 24 hrs by propidium iodide staining based flow cytometry (reference value: 16.91 %). It is filed as functional. The essentials: as §2
In assay [12] the test system is HCT-116. In words: Cell cycle arrest in human HCT116 cells assessed as accumulation at sub-G1 phase after 24 hrs by propidium iodide staining based flow cytometry. It is filed as functional. The essentials: as §2
For assay [13], the system named is HCT-116. In words: Cell cycle arrest in human HCT116 cells assessed as accumulation at G0/G1 phase at 0.1 uM after 24 hrs by propidium iodide staining based flow cytometry (reference value: 34.93 %). It is filed as functional. The essentials:
as §2

The subject of assay [14] is HCT-116. In words: Cell cycle arrest in human HCT116 cells assessed as accumulation at S phase at 0.1 uM after 24 hrs by propidium iodide staining based flow cytometry (reference value: 46.36 %). The assay is classed as functional. The essentials: as §2
In assay [15] the test system is HCT-116. Nature of the assay: Cell cycle arrest in human HCT116 cells assessed as accumulation at G2/M phase at 0.1 uM after 24 hrs by propidium iodide staining based flow cytometry (reference value: 16.91 %). It is filed as functional. The essentials:
as §2

The structures appear in SMILES notation. pIC50: −log10 of the molar value.

As to `CCSC(=S)N1CCN(c2ncnc3cc(OCCCN4CCCCC4)c(OC)cc23)CC1`, the figures for the pIC50 in the assay on A549, with MCF7 and with HCT-116 [1] were 4.74, 4.78 and 4.99, respectively.
Take `COc1cc2c(N3CCN(C(=S)SCc4ccsc4)CC3)ncnc2cc1OCCCN1CCCCC1`: the negative-log IC50 (pIC50) is 5.32 in the assay on A549, 5.29 with MCF7 and 5.25 in the assay with HCT-116 [1].
Regarding `COc1cc2c(N3CCN(C(=S)SCC4OCCO4)CC3)ncnc2cc1OCCCN1CCCCC1`, the figures for the pIC50 in the assay on A549, in the assay on MCF7 and in the assay with HCT-116 [1] were 4.61, 4.53 and 4.62, respectively.
The corresponding values for `COc1cc2c(N3CCN(C(=S)SCc4ccco4)CC3)ncnc2cc1OCCCN1CCCCC1` are 5.18, 5.14 and 5.14.
The corresponding values for `COc1cc2c(N3CCN(C(=S)SCc4ccc(C#N)cc4)CC3)ncnc2cc1OCCCN1CCCCC1` are 5.02, 5.00 and 5.06.
Turning to `COc1cc2c(N3CCN(C(=S)SCC4CCCCC4)CC3)ncnc2cc1OCCCN1CCCCC1`, the Activity result was “Dose-dependent effect” with HCT-116 [2]; 44.47% with HCT-116 [3]; 50.65% with HCT-116 [4]; 55.8% with HCT-116 [5]; 26.82% with HCT-116 [6]; 23.67% with HCT-116 [7]. Moreover, the Activity with HCT-116 [8] was 27.37%; with HCT-116 [9], 28.74%; with HCT-116 [10], 24.97%; in the assay on HCT-116 [11] it was 14.4%; with HCT-116 [12] it was “Dose-dependent effect”. In addition, the pIC50 in the assay on A549 is 5.39; in the assay on MCF7 it was 5.40; in the assay with HCT-116 [1] it was 5.34.
For `COc1cc2c(N3CCN(C(=S)SCc4ccc(C)cc4)CC3)ncnc2cc1OCCCN1CCCCC1`, the pIC50 is 5.35 in the assay on A549, 5.43 with MCF7 and 5.26 in the assay on HCT-116 [1].
`COc1cc2c(N3CCN(C(=S)SCc4ccc(Cl)cc4)CC3)ncnc2cc1OCCCN1CCCCC1`: the pIC50 was 5.33 in the assay with A549, 5.40 in the assay on MCF7 and 5.09 in the assay on HCT-116 [1].
In the same order, the values of `COc1cc2c(N3CCN(C(=S)SCc4ccc(F)cc4F)CC3)ncnc2cc1OCCCN1CCCCC1` are 5.26, 5.33 and 5.33.
The corresponding values for `COc1cc2c(N3CCN(C(=S)SC)CC3)ncnc2cc1OCCCN1CCCCC1` are 4.48, 4.56 and 4.61.
With `CCN(CC)CCNC(=O)c1c(C)[nH]c(/C=C2\C(=O)Nc3ccc(F)cc32)c1C` [SUNITINIB], the Activity result was “Dose-dependent effect” with HCT-116 [2], 50.07% with HCT-116 [13], 33.36% in the assay with HCT-116 [14] and 14.16% with HCT-116 [15].
Regarding `O=c1[nH]cc(F)c(=O)[nH]1` [FLUOROURACIL], the Activity in the assay on HCT-116 [3] worked out at 28.47%; in the assay with HCT-116 [6] it was 62.28%; with HCT-116 [9], 8.29%.
`COc1cc2c(N3CCN(C(=S)SCc4ccc(Br)cc4)CC3)ncnc2cc1OCCCN1CCCCC1`: the pIC50 with A549 is 5.37; in the assay with MCF7, 5.41; with HCT-116 [1], 5.34.
Take `COc1cc2c(N3CCN(C(=S)SCC4CCOCC4)CC3)ncnc2cc1OCCCN1CCCCC1`: the pIC50 in the assay on A549 was 4.72; in the assay with MCF7, 4.74; in the assay on HCT-116 [1], 4.82.
The corresponding values for `COc1cc2c(N3CCN(C(=S)SCc4ccccc4)CC3)ncnc2cc1OCCCN1CCCCC1` are 4.80, 4.55 and 4.54.
Turning to `CCCSC(=S)N1CCN(c2ncnc3cc(OCCCN4CCCCC4)c(OC)cc23)CC1`, the results for the pIC50 in the assay on A549, in the assay on MCF7 and in the assay with HCT-116 [1] were 5.09, 4.98 and 5.06, respectively.
Turning to `COc1cc2c(N3CCN(C(=S)SCc4ccccn4)CC3)ncnc2cc1OCCCN1CCCCC1`, the negative logarithm of the IC50 (pIC50) was 4.54 with A549, 4.68 with MCF7 and 4.69 in the assay with HCT-116 [1].
Take `COc1cc2c(N3CCN(C(=S)SCc4ccc(F)c(F)c4)CC3)ncnc2cc1OCCCN1CCCCC1`: the figures for the pIC50 in the assay on A549, in the assay on MCF7 and with HCT-116 [1] were 5.31, 5.51 and 5.22, respectively.
Regarding `COc1cc2c(N3CCN(C(=S)SCc4ccncc4)CC3)ncnc2cc1OCCCN1CCCCC1`, the pIC50 with A549, with MCF7 and in the assay with HCT-116 [1] was under 4.30 throughout.
Regarding `COc1cc2c(N3CCN(C(=S)SCc4cccnc4)CC3)ncnc2cc1OCCCN1CCCCC1`, the pIC50 in the assay on A549 is 4.71; in the assay on MCF7, 4.65; in the assay with HCT-116 [1], 4.65.
Turning to `COc1cc2c(N3CCN(C(=S)SCc4c(F)c(F)c(F)c(F)c4F)CC3)ncnc2cc1OCCCN1CCCCC1`, the pIC50 with A549 was 5.34; with MCF7, 5.38; with HCT-116 [1], 5.35.
Turning to `COc1cc2c(N3CCN(C(=S)SCc4ccc(C(=O)O)cc4)CC3)ncnc2cc1OCCCN1CCCCC1`, the pIC50 in the assay on A549, in the assay on MCF7 and with HCT-116 [1] was under 4.30 in each case.
Turning to `COc1cc2c(N3CCN(C(=S)SCC4CCCO4)CC3)ncnc2cc1OCCCN1CCCCC1` (centres undefined), the negative logarithm of the IC50 (pIC50) in the assay on A549 was 4.64; in the assay on MCF7 it was 4.64; in the assay on HCT-116 [1], 4.72.
With `COc1cc2c(N3CCN(C(=S)SC(C)C)CC3)ncnc2cc1OCCCN1CCCCC1`, the negative logarithm of the IC50 (pIC50) is 4.95 in the assay on A549, 5.08 with MCF7 and 4.98 in the assay with HCT-116 [1].
In the same order, the values of `COc1cc2c(N3CCN(C(=S)SCc4ccc(F)cc4)CC3)ncnc2cc1OCCCN1CCCCC1` are 5.37, 5.38 and 5.35.
As to `COc1cc2c(N3CCN(C(=O)Nc4ccc(OC(C)C)cc4)CC3)ncnc2cc1OCCCN1CCCCC1` [TANDUTINIB], the values for the pIC50 in the assay on A549, in the assay on MCF7 and in the assay with HCT-116 [1] were 4.83, 4.83 and 4.74, respectively.
With `COc1cccc(CSC(=S)N2CCN(c3ncnc4cc(OCCCN5CCCCC5)c(OC)cc34)CC2)c1`, the results for the negative-log IC50 (pIC50) in the assay on A549, with MCF7 and in the assay with HCT-116 [1] were 5.34, 5.41 and 5.10, respectively.
The corresponding values for `COc1ccc(CSC(=S)N2CCN(c3ncnc4cc(OCCCN5CCCCC5)c(OC)cc34)CC2)cc1` are 5.37, 5.38 and 5.31.
Turning to `COc1cc2c(N3CCN(C(=S)SCc4ccc([N+](=O)[O-])cc4)CC3)ncnc2cc1OCCCN1CCCCC1`, the results for the pIC50 in the assay with A549, in the assay with MCF7 and in the assay on HCT-116 [1] were 5.27, 5.16 and 5.25, respectively.
